Published values collected from several papers.
Compare with care: the assays were run in different laboratories.
Target: Cannabinoid receptor 1 (CNR1, Homo sapiens, UniProt P21554)

SMILES	read-out	action	method	setting	quantity	value
CCCCCc1cc(O)c(C/C=C(\C)CCC=C(C)C)c(O)c1	ligand displacement	–	radioligand	cell membranes	Ki	3090 nM
N#Cc1c(Oc2cccc(OS(=O)(=O)CCCC(F)(F)F)c2)cccc1C(F)(F)F	calcium signal	agonist	–	–	EC50	519 nM
C=C(C)[C@@H]1CCC(C)=C[C@H]1c1c(O)cc(CCC)cc1O	ligand displacement	–	radioligand	cell membranes	Ki	503 nM
Cc1c(C(=O)N2CCC(C(N)=O)(c3ccccc3)CC2)nn(-c2ccc(Cl)cc2Cl)c1-c1ccc(Cl)cc1	calcium signal	antagonist	–	–	Kb	0.4 nM
C=CCC(CC)(NC(=O)c1ccc(C2CC2)c(Cc2ccc(F)cc2)n1)C(=O)OCC (centres unmarked)	ligand displacement	–	radioligand	cell membranes	Ki	2.9 nM
CC(C)C(NC(=O)c1nn(Cc2ccc(F)cc2)c2ccccc12)C(N)=O (centres unmarked)	calcium signal	agonist	–	–	EC50	3.44 nM
CCOC(=O)[C@H](CSC)NC(=O)c1ccc(C2CC2)c(Cc2ccc(F)cc2)n1	ligand displacement	–	radioligand	cell membranes	Ki	19 nM
CCCc1cc(O)c2c(c1)OC(C)(C)c1ccc(C)cc1-2	ligand displacement	–	radioligand	cell membranes	Ki	565 nM
Cc1ccc(OC(C)(C)C(=O)N[C@@H](C)[C@@H](Cc2ccc(OCCF)cc2)c2cccc(C#N)c2)nc1	ligand displacement	–	radioligand	–	Ki	0.1 nM
CCCCCn1cc(C(=O)C2C(C)(C)C2(C)C)c2ccccc21	GTPγS binding	agonist	radiometric	cell membranes	EC50	98 nM
CCOC(=O)C(CC)(CCCSCCOCCOCCNc1ccc([N+](=O)[O-])c2nonc12)NC(=O)c1ccc(C2CC2)c(Cc2ccc(F)cc2)n1 (racemic)	cAMP	agonist	–	–	EC50	600 nM
CCCCC/C=C\C/C=C\C/C=C\C/C=C\CCCC(=O)NCCCl	ligand displacement	–	radioligand	cell membranes	Ki	0.74 nM
CCOC(=O)C(CC)(CCCSCCOCCOCCOCCOCCNC(=O)OC(C)(C)C)NC(=O)c1ccc(C2CC2)c(Cc2ccc(F)cc2)n1 (centres unmarked)	ligand displacement	–	radioligand	cell membranes	Ki	731 nM
CCCCCc1cc2c(c(O)c1C(=O)O)C1C=C(C)CCC1C(C)(C)O2 (centres unmarked)	ligand displacement	–	radioligand	cell membranes	Ki	1290 nM
